Test results as given in ChEMBL document CHEMBL1157428, “Ring-closing metathesis for the synthesis of a highly G-quadruplex selective macrocyclic hexaoxazole having enhanced cytotoxic potency” (Bioorg Med Chem Lett, 2008).
The source made the active and inactive calls. The calls are words filed in the database; no cut-off is given here.

How the values were obtained:
[1] = system: Salmonidae; experiment: Binding affinity to salmon testes duplex DNA assessed as transition temperature
Procedure, shortened: (§1)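 Thermal melting. Salmon testes duplex DNA at 15 μM base pairs, with macrocyclic ligand at 15 μM. Telomeric d[T2G3(T2AG3)3A] at 4 μM strand, with macrocyclic ligand at 20 μM. Buffer was 10 mM EPPS pH 7.5, with KCl added to 50 mM total K+. Transition temperature was taken for DNA with and without ligand.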

[2] = species: Homo sapiens; experiment: Effect on thermal stability of G-quadruplex human telomeric DNA sequence d[T2G3(T2AG3)3A] assessed as transition temperature; procedure, shortened: as §1
[3] = species: Homo sapiens; experiment: Binding affinity to […] human telomeric DNA sequence d[T2G3(T2AG3)3A] assessed as transition temperature; procedure, shortened: as §1
[4] = system: Salmonidae; experiment: Effect on thermal stability of salmon testes duplex DNA assessed as transition temperature; procedure, shortened: as §1
[5] = system: P388; experiment: Cytotoxicity against mouse P388 cells by MTT assay; format: functional, cell-based
[6] = Cytotoxicity against human RPMI8402 cells by MTT assay; format: functional, cell-based; conditions: RPMI 8402
[7] = Cytotoxicity against human KB3-1 cells by MTT assay; format: functional, cell-based; conditions: KB 3-1
[8] = Cytotoxicity against human KBV1 cells by MTT assay; format: functional, cell-based; conditions: KB-V1
[9] = Cytotoxicity against human KBH5.0 cells by MTT assay; format: functional, cell-based; conditions: KBH5.0 cell

Row | SMILES | Activity [1] | Activity [2] | Activity [3] | Activity [4] | IC50 [5] [nM] | IC50 [6] [nM] | IC50 [7] [nM] | IC50 [8] [nM] | IC50 [9] [nM]
1 | CC(C)[C@@H]1NC(=O)c2coc(n2)-c2coc(n2)-c2coc(n2)[C@H](C(C)C)NC(=O)c2coc(n2)-c2coc(n2)-c2coc1n2 [HEXAOXAZOLE DIVALINE] | inactive | Active | Active | inactive | 500 | 410 | 300 | 8000 | 500
2 | CC(C)[C@@H]1NC(=O)c2coc(n2)-c2coc(n2)-c2coc(n2)C/C=C/c2coc(n2)-c2coc(n2)-c2coc1n2 | inactive | Active | Active | inactive | 45 | 25 | 38 | 3300 | 43
